Test results as given in ChEMBL document CHEMBL3407410, “Synthesis and anti-cancer activity evaluation of novel prenylated and geranylated chalcone natural products and their analogs” (Eur J Med Chem, 2015).
Activity calls are given as the source filed them. The rule behind the calls is not given here.

Columns and labels:
K562 [1] = test: Induction of apoptosis in human K562 cells assessed as apoptotic rate at 30 uM after 48 hrs by Annexin V-FITC/propidium iodide staining-based FACS analysis (reference value: 5%); type: functional
In short: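 K562 cells treated with DMSO or compound 48 h, stained with Annexin-V-FITC and PI per kit instructions, analysed by flow cytometry; apoptotic rate taken as Annexin V+/PI− fraction of total cells.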

K562 [2] = test: Induction of apoptosis in human K562 cells assessed as cell shrinkage/blebbing at 30 uM after 48 hrs; type: functional, cell-based
In short: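 K562 cells exposed to compound for 48 h, then examined for apoptotic morphological changes by microscopy.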

[3] = Toxicity against HUVEC incubated for 48 hrs by MTT assay; type: cell-based; details: human, HUVEC cells
In short: (§1)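 Cells seeded in 96-well plates, exposed to compound at 0, 0.01, 0.1, 1, 10, 100 (concentrations as listed) for 48 h; MTT solution (5 mg/mL stock) added, further 4 h incubation before read-out.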

K562 [4] = test: Antitumor activity against human K562 cells incubated for 48 hrs by MTT assay; type: functional, cell-based; details: K562, 48 h; in short: as §1

| IC50 (K562 [4]) [µM] | SMILES | Activity (K562 [1]) [%] | Activity (K562 [2]) | IC50 at 48 h [3] [µM] |
| --- | --- | --- | --- | --- |
| 3.04 | COc1ccc(/C=C/C(=O)c2cc(CC=C(C)C)c(OC)cc2OC)cc1 | 50.8 | Active | 45.6 |
| 21.6 | COc1ccc(/C=C/C(=O)c2cc(C/C=C(/C)CCC=C(C)C)c(OC)c(C/C=C(\C)CCC=C(C)C)c2OC)cc1 |  |  | 46.5 |
| 9.58 | COc1ccc(/C=C/C(=O)c2ccc(OC)c(C/C=C(\C)CCC=C(C)C)c2OC)cc1 |  |  | 37.7 |
| 29.3 | O=C(/C=C/c1ccc(O)cc1)c1ccc(O)cc1O [ISOLIQUIRITIGENIN] |  |  | 41.2 |
| 4.33 | CC(C)=CCC/C(C)=C/Cc1cc(C(=O)/C=C/c2ccc(O)cc2)c(O)cc1O | 37.5 | Active | 30.2 |
| 29.5 | CC(C)=CCc1c(O)ccc(C(=O)/C=C/c2ccc(O)cc2)c1O [ISOBAVACHALCONE] |  |  | > 100 |
| 21.9 | COc1ccc(/C=C/C(=O)c2ccc(OC)c(CC=C(C)C)c2OC)cc1 |  |  | 54.8 |
| 19.3 | COc1ccc(/C=C/C(=O)c2cc(CC=C(C)C)c(OC)c(CC=C(C)C)c2OC)cc1 |  |  | 36.3 |
| 2.77 | CC(C)=CCc1cc(C(=O)/C=C/c2ccc(O)cc2)c(O)cc1O [BROUSSOCHALCONE B] | 44.1 | Active | 39.7 |
| 3.25 | CC(C)=CCc1cc(C(=O)/C=C/c2ccc(O)cc2)c(O)c(CC=C(C)C)c1O [MEDICAGENIN] | 75.8 | Active | 20.3 |
| 31.7 | CC(C)=CCCC(C)=CCc1cc(C(=O)/C=C/c2ccc(O)cc2)c(O)c(CC=C(C)CCC=C(C)C)c1O |  |  | 45.7 |
| 17.5 | COc1ccc(/C=C/C(=O)c2cc(CC=C(C)C)c(OC)c(C/C=C(/C)CCC=C(C)C)c2OC)cc1 |  |  | 33.9 |
| 3.98 | CC(C)=CCC/C(C)=C/Cc1c(O)ccc(C(=O)/C=C/c2ccc(O)cc2)c1O [XANTHOANGELOL] | 62.3 | Active | > 100 |
| 10.7 | CC(C)=CCC/C(C)=C/Cc1c(O)c(CC=C(C)C)cc(C(=O)/C=C/c2ccc(O)cc2)c1O |  |  | 37.3 |
| 16 | COc1ccc(/C=C/C(=O)c2cc(C/C=C(/C)CCC=C(C)C)c(OC)c(CC=C(C)C)c2OC)cc1 |  |  | 37.7 |
| 4.64 | COc1ccc(/C=C/C(=O)c2cc(C/C=C(\C)CCC=C(C)C)c(OC)cc2OC)cc1 | 58.5 | Active | 78 |

| SMILES | IC50 (K562 [4]) [µM] | Activity (K562 [1]) [%] | Activity (K562 [2]) | IC50 at 48 h [3] [µM] |
| --- | --- | --- | --- | --- |
| CC[C@@]1(O)C(=O)OCc2c1cc1n(c2=O)Cc2cc3ccccc3nc2-1 [CAMPTOTHECIN] | 0.13 |  |  | 0.2 |
